# Assay results as given in ChEMBL document CHEMBL4038325, “Opioid Receptor Modulators with a Cinnamyl Group” (J Med Chem, 2017).
# Active and inactive are the calls of the source. The calls are words filed in the database; no cut-off is given here.
# Tested on: Mus musculus
# Assay: Analgesic activity in C57BL/6J mouse assessed as tail withdrawal latency at 10 mg/kg by tail flick test
# Format: functional, organism-based
# Conditions: not given
# Outline: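 Male C57BL/6J mice, 6-8 weeks, 22-25 g; 5-6 per group. Dosed 10 mg/kg i.p. Distal third of tail immersed in 52 ± 0.5°C water; latency recorded three times per time point by a blinded observer. Latency expressed as % of baseline taken 15 min before dosing, followed over time; area under curve also calculated.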
row,Compound,Activity
1,O=C(O)/C(=C/c1ccccc1)CN1CCN(c2cccc(Cl)c2Cl)CC1,Dose-dependent effect
2,CC(C)[C@H](NC(=O)/C(=C/c1ccccc1)CN1CCN(c2ccc(Cl)cc2)CC1)C(=O)O,Dose-dependent effect

# Biological target: T1, Kappa-type opioid receptor (Homo sapiens, UniProt P41145)
# T1 sequence (P41145 whole entry): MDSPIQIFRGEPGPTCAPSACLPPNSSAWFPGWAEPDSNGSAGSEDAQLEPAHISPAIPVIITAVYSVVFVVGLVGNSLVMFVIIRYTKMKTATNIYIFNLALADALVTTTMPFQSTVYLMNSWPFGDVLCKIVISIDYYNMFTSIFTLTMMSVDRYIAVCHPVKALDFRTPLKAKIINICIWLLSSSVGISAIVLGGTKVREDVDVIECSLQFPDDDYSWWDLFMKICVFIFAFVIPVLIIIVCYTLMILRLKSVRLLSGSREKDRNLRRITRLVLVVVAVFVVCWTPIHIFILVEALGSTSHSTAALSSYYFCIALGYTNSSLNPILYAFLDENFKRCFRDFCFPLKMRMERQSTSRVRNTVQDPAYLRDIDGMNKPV
# Assay: Agonist activity at recombinant human KOR expressed in HEK293T cells assessed as inhibition of forskolin-stimulated cAMP level preincubated for 15 to 20 mins followed by forskolin addition by GloSensor assay
# Format: functional, cell-based
# Conditions: HEK-293T
# Outline: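 HEK293T transiently transfected with hKOR plus GloSensor-22F plasmid. Compounds (10 µM to 10 pM, triplicate) added for 15-20 min at 37°C, then forskolin added (final 10 µM). Luminescence of live cells normalized to % forskolin-alone control. IC50 from non-linear regression; two independent experiments.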
row,Compound,inhibition
1,CCCC(NC(=O)/C(=C/c1ccccc1)CN1CCN(c2ccc(O)cc2)CC1)C(=O)O (configuration not stated),inactive
2,CCC(C)C(NC(=O)/C(=C/c1ccccc1)CN1CCN(c2ccc(O)cc2)CC1)C(=O)O (configuration not stated),inactive
3,CC(C)[C@H](NC(=O)/C(=C/c1ccccc1)CN1CCN(c2ccc(O)cc2)CC1)C(=O)O,inactive
4,CC(C)C[C@H](NC(=O)/C(=C/c1ccccc1)CN1CCN(c2ccc(O)cc2)CC1)C(=O)O,inactive

# Now from value to molecule:
row,inhibition,Compound
1,inactive,COc1cccc(N2CCN(C/C(=C\c3ccccc3)C(=O)NCC(=O)O)CC2)c1
2,inactive,COc1ccc(N2CCN(C/C(=C\c3ccccc3)C(=O)NCC(=O)O)CC2)cc1
3,inactive,COc1ccccc1N1CCN(C/C(=C\c2ccccc2)C(=O)NCC(=O)O)CC1
4,inactive,O=C(O)CNC(=O)/C(=C/c1ccccc1)CN1CCN(c2ccc(O)cc2)CC1

# Same assay, conditions: read-out: IC50
row,Compound,IC50 [nM]
1,CCOC(=O)C(NC(=O)/C(=C/c1ccccc1)CN1CCN(c2nsc3ccccc23)CC1)C(C)C (configuration not stated),1800
2,O=C(O)/C(=C/c1ccccc1)CN1CCN(c2cccc(Cl)c2Cl)CC1,800
3,CC(C)[C@H](NC(=O)/C(=C/c1ccccc1)CN1CCN(c2ccc(Cl)cc2)CC1)C(=O)O,910

# Same assay, conditions: read-out: pIC50 (converted)
row,Compound,IC50 [nM]
1,CCOC(=O)C(NC(=O)/C(=C/c1ccccc1)CN1CCN(c2nsc3ccccc23)CC1)C(C)C (configuration not stated),1910 to 1980
2,O=C(O)/C(=C/c1ccccc1)CN1CCN(c2cccc(Cl)c2Cl)CC1,716 to 813
3,CC(C)[C@H](NC(=O)/C(=C/c1ccccc1)CN1CCN(c2ccc(Cl)cc2)CC1)C(=O)O,910 to 948

# Biological target: T2, Mu-type opioid receptor (Homo sapiens, UniProt P35372)
# T2 sequence (P35372 whole entry): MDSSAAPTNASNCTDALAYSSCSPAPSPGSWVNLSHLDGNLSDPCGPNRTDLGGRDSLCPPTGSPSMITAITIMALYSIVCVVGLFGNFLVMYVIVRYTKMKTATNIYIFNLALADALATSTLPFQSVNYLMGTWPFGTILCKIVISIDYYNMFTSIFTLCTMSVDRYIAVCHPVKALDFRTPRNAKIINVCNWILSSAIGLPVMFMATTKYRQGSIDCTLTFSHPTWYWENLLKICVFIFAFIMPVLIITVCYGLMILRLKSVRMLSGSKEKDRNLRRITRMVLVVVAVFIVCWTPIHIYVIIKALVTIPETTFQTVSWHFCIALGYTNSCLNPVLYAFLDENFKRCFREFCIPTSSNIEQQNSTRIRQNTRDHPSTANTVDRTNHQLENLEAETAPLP
# Assay: Agonist activity at recombinant human MOR expressed in HEK293T cells assessed as inhibition of forskolin-stimulated cAMP level at 10 uM preincubated for 15 to 20 mins followed by forskolin addition by GloSensor assay relative to control
# Format: functional, cell-based
# Conditions: HEK-293T
# Outline: (§1)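 HEK293T transiently co-transfected (calcium phosphate) with DOR or MOR plus pGloSensor-22F. Cells were loaded with luciferin in HBSS/20 mM HEPES pH 7.4 for 90 min, then given compound in triplicate for 15-20 min at 37°C. Forskolin added (final 10 µM); luminescence read. cAMP signal normalized to forskolin-alone control.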
row,Compound,inhibition
1,CCOC(=O)C(NC(=O)/C(=C/c1ccccc1)CN1CCN(c2nsc3ccccc23)CC1)C(C)C (configuration not stated),inactive
2,COc1ccccc1N1CCN(CCC(C(=O)N(C)C)(c2ccccc2)c2ccccc2)CC1,Active
3,CCCC(NC(=O)/C(=C/c1ccccc1)CN1CCN(c2ccc(O)cc2)CC1)C(=O)O (configuration not stated),inactive
4,CCC(C)C(NC(=O)/C(=C/c1ccccc1)CN1CCN(c2ccc(O)cc2)CC1)C(=O)O (configuration not stated),inactive
5,CC(C)[C@H](NC(=O)/C(=C/c1ccccc1)CN1CCN(c2ccc(Cl)cc2)CC1)C(=O)O,inactive
6,CC(C)[C@H](NC(=O)/C(=C/c1ccccc1)CN1CCN(c2ccc(O)cc2)CC1)C(=O)O,inactive
7,CC(C)C[C@H](NC(=O)/C(=C/c1ccccc1)CN1CCN(c2ccc(O)cc2)CC1)C(=O)O,inactive

# Second part, the molecule after the results:
row,inhibition,Compound
1,inactive,COc1cccc(N2CCN(C/C(=C\c3ccccc3)C(=O)NCC(=O)O)CC2)c1
2,inactive,COc1ccc(N2CCN(C/C(=C\c3ccccc3)C(=O)NCC(=O)O)CC2)cc1
3,inactive,O=C(O)/C(=C/c1ccccc1)CN1CCN(c2cccc(Cl)c2Cl)CC1
4,inactive,COc1ccccc1N1CCN(C/C(=C\c2ccccc2)C(=O)NCC(=O)O)CC1
5,inactive,O=C(O)CNC(=O)/C(=C/c1ccccc1)CN1CCN(c2ccc(O)cc2)CC1

# Biological target: Delta-type opioid receptor (Homo sapiens) (UniProt P41143)
# Sequence (P41143 whole entry): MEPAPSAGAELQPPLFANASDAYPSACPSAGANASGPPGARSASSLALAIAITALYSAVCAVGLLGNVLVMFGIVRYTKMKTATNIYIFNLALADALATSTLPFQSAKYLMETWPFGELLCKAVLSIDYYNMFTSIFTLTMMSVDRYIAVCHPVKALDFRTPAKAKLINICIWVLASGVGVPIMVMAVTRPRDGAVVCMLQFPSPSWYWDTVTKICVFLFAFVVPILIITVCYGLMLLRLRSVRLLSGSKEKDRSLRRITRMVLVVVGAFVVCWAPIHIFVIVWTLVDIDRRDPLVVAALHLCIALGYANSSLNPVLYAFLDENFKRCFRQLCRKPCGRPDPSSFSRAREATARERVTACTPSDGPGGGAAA
# Assay: Agonist activity at recombinant human DOR expressed in HEK293T cells assessed as inhibition of forskolin-stimulated cAMP level at 10 uM preincubated for 15 to 20 mins followed by forskolin addition by GloSensor assay relative to control
# Format: functional, cell-based
# Conditions: HEK-293T
# Outline: as §1
row,Compound,inhibition
1,CCOC(=O)C(NC(=O)/C(=C/c1ccccc1)CN1CCN(c2nsc3ccccc23)CC1)C(C)C (configuration not stated),inactive
2,O=C(O)/C(=C/c1ccccc1)CN1CCN(c2cccc(Cl)c2Cl)CC1,inactive
3,CC(C)[C@H](NC(=O)/C(=C/c1ccccc1)CN1CCN(c2ccc(Cl)cc2)CC1)C(=O)O,inactive

# Biological target: Delta-type opioid receptor (Homo sapiens) (UniProt P41143)
# Assay: Antagonist activity at recombinant human DOR expressed in HEK293T cells assessed as reduction in DADLE-induced inhibition of forskolin-stimulated cAMP level at 10 uM preincubated for 15 to 20 mins followed by DADLE and forskolin addition by GloSensor assay relative to control
# Format: functional, cell-based
# Conditions: HEK-293T
# Outline: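 HEK293T transiently expressing DOR plus GloSensor-22F were given compound in triplicate for 15-20 min at 37°C. DADLE (1 µM) was then added, followed by forskolin (10 µM); luminescence read. Signal normalized to % control (agonist + forskolin).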
row,Compound,inhibition
1,CCOC(=O)C(NC(=O)/C(=C/c1ccccc1)CN1CCN(c2nsc3ccccc23)CC1)C(C)C (configuration not stated),inactive
2,O=C(O)/C(=C/c1ccccc1)CN1CCN(c2cccc(Cl)c2Cl)CC1,inactive
3,CC(C)[C@H](NC(=O)/C(=C/c1ccccc1)CN1CCN(c2ccc(Cl)cc2)CC1)C(=O)O,inactive

# Tested on: Mus musculus
# Assay: Analgesic activity in C57BL/6J mouse assessed as tail withdrawal latency at 10 mg/kg measured after 30 mins in presence of KOR antagonist norBNI by tail flick test
# Format: functional, organism-based
# Conditions: not given
# Outline: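 Male C57BL/6J mice (5-6/group) received norBNI 10 mg/kg i.p. 30 min before test compound at 10 mg/kg i.p. Tail withdrawal latency in 52 ± 0.5°C water was measured at the 30 min time point, three readings, by a blinded observer.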
row,Compound,Activity
1,O=C(O)/C(=C/c1ccccc1)CN1CCN(c2cccc(Cl)c2Cl)CC1,inactive
2,CC(C)[C@H](NC(=O)/C(=C/c1ccccc1)CN1CCN(c2ccc(Cl)cc2)CC1)C(=O)O,inactive

# Biological target: T3, D(2) dopamine receptor (Homo sapiens, UniProt P14416)
# T3 sequence (P14416 whole entry): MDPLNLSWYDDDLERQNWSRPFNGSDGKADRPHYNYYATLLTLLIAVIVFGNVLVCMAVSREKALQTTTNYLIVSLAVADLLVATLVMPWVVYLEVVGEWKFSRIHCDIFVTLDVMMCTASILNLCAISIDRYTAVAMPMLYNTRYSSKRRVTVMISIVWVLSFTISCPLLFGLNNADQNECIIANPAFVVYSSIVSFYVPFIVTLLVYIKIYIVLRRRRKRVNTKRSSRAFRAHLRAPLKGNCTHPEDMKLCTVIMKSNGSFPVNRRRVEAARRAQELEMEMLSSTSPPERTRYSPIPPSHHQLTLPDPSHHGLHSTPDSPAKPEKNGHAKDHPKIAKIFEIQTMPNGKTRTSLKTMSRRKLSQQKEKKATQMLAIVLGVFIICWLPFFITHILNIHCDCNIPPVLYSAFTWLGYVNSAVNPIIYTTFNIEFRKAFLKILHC
# Assay: Agonist activity at dopamine D2 receptor (unknown origin) at 10 uM
# Conditions: not given
# Outline: (§2)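 Primary screen, agonist and antagonist modes, each receptor tested separately. Compounds at 10 µM in triplicate; response taken as % inhibition or stimulation relative to control. Compounds giving at least 50% effect were then run over 10 µM to 10 pM to obtain EC50/IC50.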
row,Compound,Activity
1,CCOC(=O)C(NC(=O)/C(=C/c1ccccc1)CN1CCN(c2nsc3ccccc23)CC1)C(C)C (configuration not stated),Not Active
2,O=C(O)/C(=C/c1ccccc1)CN1CCN(c2cccc(Cl)c2Cl)CC1,Not Active
3,CC(C)[C@H](NC(=O)/C(=C/c1ccccc1)CN1CCN(c2ccc(Cl)cc2)CC1)C(=O)O,Not Active

# Biological target: T3, D(2) dopamine receptor
# Assay: Antagonist activity at dopamine D2 receptor (unknown origin) at 10 uM
# Conditions: not given
# Outline: as §2
row,Compound,inhibition (INH)
1,CCOC(=O)C(NC(=O)/C(=C/c1ccccc1)CN1CCN(c2nsc3ccccc23)CC1)C(C)C (configuration not stated),Not Active
2,O=C(O)/C(=C/c1ccccc1)CN1CCN(c2cccc(Cl)c2Cl)CC1,Not Active
3,CC(C)[C@H](NC(=O)/C(=C/c1ccccc1)CN1CCN(c2ccc(Cl)cc2)CC1)C(=O)O,Not Active

# Biological target: Histamine H1 receptor (Homo sapiens) (UniProt P35367)
# Sequence (P35367 whole entry): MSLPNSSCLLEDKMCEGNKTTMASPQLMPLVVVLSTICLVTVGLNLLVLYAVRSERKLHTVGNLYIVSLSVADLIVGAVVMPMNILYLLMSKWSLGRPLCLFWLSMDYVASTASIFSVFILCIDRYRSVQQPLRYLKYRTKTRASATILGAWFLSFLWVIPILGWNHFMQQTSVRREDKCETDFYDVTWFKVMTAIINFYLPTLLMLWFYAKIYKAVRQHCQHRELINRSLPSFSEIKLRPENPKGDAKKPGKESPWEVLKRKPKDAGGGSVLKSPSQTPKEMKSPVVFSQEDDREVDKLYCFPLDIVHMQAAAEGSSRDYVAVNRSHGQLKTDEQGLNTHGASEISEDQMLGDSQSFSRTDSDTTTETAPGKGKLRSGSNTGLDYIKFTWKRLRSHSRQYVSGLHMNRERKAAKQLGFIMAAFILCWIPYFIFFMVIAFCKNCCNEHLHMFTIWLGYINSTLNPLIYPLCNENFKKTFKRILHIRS
# Assay: Agonist activity at histamine H1 receptor (unknown origin) at 10 uM
# Conditions: not given
# Outline: as §2
row,Compound,Activity
1,CCOC(=O)C(NC(=O)/C(=C/c1ccccc1)CN1CCN(c2nsc3ccccc23)CC1)C(C)C (configuration not stated),inactive
2,O=C(O)/C(=C/c1ccccc1)CN1CCN(c2cccc(Cl)c2Cl)CC1,inactive
3,CC(C)[C@H](NC(=O)/C(=C/c1ccccc1)CN1CCN(c2ccc(Cl)cc2)CC1)C(=O)O,inactive

# Biological target: Histamine H1 receptor (Homo sapiens) (UniProt P35367)
# Assay: Antagonist activity at histamine H1 receptor (unknown origin) at 10 uM
# Conditions: not given
# Outline: as §2
row,Compound,inhibition
1,CCOC(=O)C(NC(=O)/C(=C/c1ccccc1)CN1CCN(c2nsc3ccccc23)CC1)C(C)C (configuration not stated),inactive
2,O=C(O)/C(=C/c1ccccc1)CN1CCN(c2cccc(Cl)c2Cl)CC1,inactive
3,CC(C)[C@H](NC(=O)/C(=C/c1ccccc1)CN1CCN(c2ccc(Cl)cc2)CC1)C(=O)O,inactive

# Biological target: T1, Kappa-type opioid receptor
# Conditions: HEK-293T, at 10 µM
row,Compound,inhibition
1,CCCC(NC(=O)/C(=C/c1ccccc1)CN1CCN(c2ccc(O)cc2)CC1)C(=O)O (configuration not stated),inactive
2,CCC(C)C(NC(=O)/C(=C/c1ccccc1)CN1CCN(c2ccc(O)cc2)CC1)C(=O)O (configuration not stated),inactive
3,CC(C)[C@H](NC(=O)/C(=C/c1ccccc1)CN1CCN(c2ccc(O)cc2)CC1)C(=O)O,inactive
4,CC(C)C[C@H](NC(=O)/C(=C/c1ccccc1)CN1CCN(c2ccc(O)cc2)CC1)C(=O)O,inactive

# More lines, now with the values ahead:
row,inhibition,Compound
1,inactive,COc1cccc(N2CCN(C/C(=C\c3ccccc3)C(=O)NCC(=O)O)CC2)c1
2,inactive,COc1ccc(N2CCN(C/C(=C\c3ccccc3)C(=O)NCC(=O)O)CC2)cc1
3,inactive,COc1ccccc1N1CCN(C/C(=C\c2ccccc2)C(=O)NCC(=O)O)CC1
4,inactive,O=C(O)CNC(=O)/C(=C/c1ccccc1)CN1CCN(c2ccc(O)cc2)CC1

# Biological target: T2, Mu-type opioid receptor
# Conditions: HEK-293T, at 10 µM
row,Compound,inhibition
1,CCOC(=O)C(NC(=O)/C(=C/c1ccccc1)CN1CCN(c2nsc3ccccc23)CC1)C(C)C (configuration not stated),inactive
2,CCCC(NC(=O)/C(=C/c1ccccc1)CN1CCN(c2ccc(O)cc2)CC1)C(=O)O (configuration not stated),inactive
3,CCC(C)C(NC(=O)/C(=C/c1ccccc1)CN1CCN(c2ccc(O)cc2)CC1)C(=O)O (configuration not stated),inactive
4,CC(C)[C@H](NC(=O)/C(=C/c1ccccc1)CN1CCN(c2ccc(Cl)cc2)CC1)C(=O)O,inactive
5,CC(C)[C@H](NC(=O)/C(=C/c1ccccc1)CN1CCN(c2ccc(O)cc2)CC1)C(=O)O,inactive
6,CC(C)C[C@H](NC(=O)/C(=C/c1ccccc1)CN1CCN(c2ccc(O)cc2)CC1)C(=O)O,inactive

# Second part, the molecule after the results:
row,inhibition,Compound
1,inactive,COc1cccc(N2CCN(C/C(=C\c3ccccc3)C(=O)NCC(=O)O)CC2)c1
2,inactive,COc1ccc(N2CCN(C/C(=C\c3ccccc3)C(=O)NCC(=O)O)CC2)cc1
3,inactive,O=C(O)/C(=C/c1ccccc1)CN1CCN(c2cccc(Cl)c2Cl)CC1
4,inactive,COc1ccccc1N1CCN(C/C(=C\c2ccccc2)C(=O)NCC(=O)O)CC1
5,inactive,O=C(O)CNC(=O)/C(=C/c1ccccc1)CN1CCN(c2ccc(O)cc2)CC1
